# Source: PubChem (several laboratories)
# A selection: hits, their analogues and other compounds. The true share with any hit is near 3.7%.
# 14-3-3 Bad PPI = disrupts binding of bovine 14-3-3 zeta to phospho-Bad peptide | P63103 | TR-FRET 14-3-3zeta/Dy647-pBad peptide displacement, 1 h | inhibition, % at 21.7 µM | 220,000 tested, 0.71% active | AID 781;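 active = inhibition above about 70%, limit read from the data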;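 also: 0% = full 14-3-3 plus peptide FRET controls and 100% = background without 14-3-3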
# Target sequence (P63103 whole entry, looked up): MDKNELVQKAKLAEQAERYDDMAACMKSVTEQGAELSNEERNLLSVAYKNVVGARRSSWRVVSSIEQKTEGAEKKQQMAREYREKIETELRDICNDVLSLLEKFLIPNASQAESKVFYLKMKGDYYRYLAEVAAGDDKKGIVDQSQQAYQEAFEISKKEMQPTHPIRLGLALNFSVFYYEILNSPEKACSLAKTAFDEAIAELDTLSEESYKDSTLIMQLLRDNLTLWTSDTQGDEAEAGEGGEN
# WT yeast gro inh = growth inhibition of WT yeast, mitochondrial fusion screen | 190,000 tested, 2.1% active | inhibition, % at 10 µM | mitochondrial fusion phenotypic screen, WT strain; in the data active = inhibition above about 58%; tested in S. cerevisiae
# p47phox inh = inhibitors of human p47phox binding; P14598; p47phox/p22phox peptide binding, fluorescence polarization, 2 h; 220,000 tested, 0.53% active; inhibition, % at 24.7 µM;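 also: 0% = p47phox with labelled peptide and 100% = labelled peptide alone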
# RBBP9 inh = blocks human serine hydrolase RBBP9. inhibition, % at 7.94 µM. O75884. recombinant RBBP9, FP-Rh probe fluorescence polarization. AID 1515. 220,000 tested, 0.2% active;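 active = inhibition above the campaign mean of all tested compounds plus 3 SD, cut at about 14% in these data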;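 also: plate controls were DMSO wells with RBBP9 for no effect and wells lacking RBBP9 protein for full effect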
# Target sequence (O75884 whole entry, looked up): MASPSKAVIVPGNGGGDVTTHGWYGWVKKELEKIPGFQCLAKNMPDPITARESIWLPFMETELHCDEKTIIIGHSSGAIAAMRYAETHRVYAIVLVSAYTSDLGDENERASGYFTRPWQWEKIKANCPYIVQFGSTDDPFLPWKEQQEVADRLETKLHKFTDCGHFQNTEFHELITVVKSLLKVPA
#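 Measured by – fluorescence polarization · Test system – RBBP9 protein · Input – 2.5 µM RBBP9 dispensing solution, before mixing · Measure – percent inhibition from mP, scaled between DMSO and no-protein wells · Benchmarks – DMSO-treated enzyme wells and wells lacking RBBP9 · Times – preincubation 30 min plus labeling 45 min at 25 °C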
# eIF4E-4G inh = inhibitors of eIF4E and eIF4G interaction in translation initiation; P63073+Q04637; inhibition, % at 21.7 µM; 220,000 tested, 0.37% active; TR-FRET eIF4E-eIF4GI(517-606) binding, 2 h;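 also: 0% = full FRET control wells and 100% = background wells lacking eIF4GI fragment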
# EBV gp42 block = blocks Epstein-Barr virus glycoprotein 42 binding; Q1HVG2; Fluorescence polarization binding assay, mP read-out; inhibition, % (tested at 21.74 µM); 220,000 tested, 0.42% active; AID 1085; in the data active = inhibition above about 50%
# * hit, by the source's call; . = not tested or not shown; [ ] = remark or other dose.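 The calls were made as follows, unless noted: active = inhibition above about 30% (limit read from the data); inactive = the rest.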
SMILES,14-3-3 Bad PPI,WT yeast gro inh,p47phox inh,RBBP9 inh,eIF4E-4G inh,EBV gp42 block
CCC1(C)CC(CCN(Cc2ccco2)C(C)=O)(c2ccccc2)CCO1 (configuration not stated),-16,-6,-5,-3,4,-5
COc1ccc2nc(N3C(=O)/C(=C/c4ccc(Cl)cc4)NC3=S)sc2c1,72*[fluorescence artefact?],-7,-67,-16,18,54*
COc1ccc(C(=O)O)cc1S(=O)(=O)NCCc1ccccn1,6,.,-1,3,-2,-23
Cc1cccc(NC(=O)CSc2nnc(NC(=O)c3ccco3)s2)c1,-6,-21,-1,-8,-4,-12
CN(C)c1ccc(/C=C/C=C2/SC(=S)N(c3ccccc3)C2=O)cc1,-15,22,107*,-29,-4,-3
CCOC(=O)C1=C(C)NC(=O)NC1c1ccc(-c2ccc(Cl)cc2)o1 (configuration not stated),-6,-16,-41,-8,2,-28
CCN(C(=O)CN1CC(C)OC(C)C1)c1c(N)n(Cc2ccccc2)c(=O)[nH]c1=O (configuration not stated),-1,5,3,3,4,-16
Cc1nc(NC(=O)CC(C)C)sc1-c1csc(Nc2ccc(Cl)cc2)n1,19,81*,-52,-13,-6,-10
Cc1ccccc1C(=O)OCCCN=C1NS(=O)(=O)c2ccccc21,4,-3,-9,-5,4,-16
S=c1[nH]nc(Cc2ccc(Br)cc2)n1/N=C/c1ccc(Cl)cc1,-10,93*,-7,-2,2,0
COCCNC(=O)COC(=O)c1ccc(OCC(=O)Nc2ccccc2OC)c(OC)c1,-5,-16,-6,4,1,-11
Cc1ccc(C)c(N(C(=O)Cc2cccs2)C(C(=O)NC2CCCC2)c2ccc(C)o2)c1 (configuration not stated),0,5,-7,-7,-5,-9
COc1cccc(C(=O)NC(c2ccccc2)C2CCCC2)c1 (configuration not stated),-4,18,-8,-4,-2,-7
Cn1cccc1C(C(=O)NC1CCCCC1)N(C(=O)Cc1cccs1)c1ccc2c(c1)OCO2 (configuration not stated),-7,10,-11,-3,-29,0
COc1ccc(S(=O)(=O)N=C2C=C(C)C(=O)C(C)=C2)cc1,72*,48,-9,-2,4,4
CC(C)Cn1c(-c2csc(C(C)C)c2)n[nH]c1=S,-9,67*,1,0,-3,2
O=C(NC(=S)N1CCN(c2c(Cl)cccc2[N+](=O)[O-])CC1)c1cccs1,4,78*,-1,1,3,6
ClC(Cl)(c1nnnn1-c1ccccc1)c1nnnn1-c1ccccc1,22,88*,4,10,27,-11
COc1cc2c(cc1OC)C(c1ccccc1O)N(C1CC(=O)N(c3ccccc3)C1=O)CC2 (configuration not stated),74*,-11,-4,3,-3,-9
O=[N+]([O-])c1ccc(SCCO)nc1SCCO,1,.,-10,-9,-1,-12
Cc1cc(N/N=C/c2ccncc2)c([N+](=O)[O-])cc1[N+](=O)[O-],8,.,-8,-6,-4,-10
O=C(CN1CCc2ccccc2C1)Nc1cccc(S(=O)(=O)N2CCCC2)c1,80*,7,9,3,2,-4
CC(C)C(NC(=O)c1ccc(C(C)(C)C)cc1)C(=O)NC1=NCCS1 (configuration not stated),1,63*,-10,-3,3,-1
Oc1ccc(C[C@@H]2CNC(=S)N2CCCCC2CCCCC2)cc1,-4,91*,-30,-2,0,2
COc1ccc(NS(=O)(=O)c2cc(C)ccc2C)cc1,7,.,-10,5,-1,4
SMILES,14-3-3 Bad PPI,WT yeast gro inh,p47phox inh,RBBP9 inh,eIF4E-4G inh,EBV gp42 block
CCCCCC[n+]1c(-c2ccccc2)csc1Nc1ccccc1,11,69*,5,-3,3,-19
Cc1ccc2cc(C#N)c(SCc3nnc(-c4ccccc4[N+](=O)[O-])o3)nc2c1,6,-26,-10,-2,1,-44
CN(C)c1cc(-c2ccc(Br)cc2)oc(=O)c1Cl,-2,.,-4,-2,-2,-14
CCOC(=O)CSc1nnc(CNc2ccc(Cl)cc2)n1-c1ccccc1,17,-2,2,0,0,-4
COc1ccc(NC(=O)C2CC(=O)N/C(=N/N=C/c3ccco3)S2)cc1 (configuration not stated),1,.,-22,-1,18,-13
CCN1CCN(C(=S)NCCc2ccccc2)CC1,85*,4,-3,-4,-4,-5
CC(=O)Nc1cccc(OCCCNC(=O)c2cccc3ccccc23)c1,2,.,13,5,4,-10
O=C(N/C(=C\c1ccc(Cl)cc1)C(=O)N1CCOCC1)c1ccc([N+](=O)[O-])cc1,4,13,-3,1,2,-6
COc1ccc(C(=O)Nc2ccccc2C(=O)N/N=C/c2cccc3ccccc23)cc1,9,68*,-23,-10,-6,13
CCn1cc(C(=O)NCCc2ccccc2)c(=O)c2cc(F)c(N3CCN(C)CC3)cc21,4,62*,-1,-8,2,-20
O=C(O)c1cc2ccccc2c2cc(Br)ccc12,-1,.,-9,-6,1,-10
N/C(Cc1ccc(Cl)cc1Cl)=N\OC(=O)c1ccccc1F,-7,97*,-9,2,0,-7
COc1ccc(-n2nc(C(=O)NCC(=O)Nc3ccccn3)c3ccccc3c2=O)cc1Cl,72*,-7,22,1,-14,-10
CS(=O)(=O)n1nc(-c2ccc(Cl)cc2)nc1N,-11,6,2,-1,1,3
Cc1[nH][nH]c(=O)c1C(c1c(C)[nH][nH]c1=O)c1cn(Cc2ccccc2Cl)c2ccccc12,-8,63*,-13,-2,-1,27
O=[N+]([O-])c1ccc(N2N=C(c3ccco3)CC2c2ccccc2)cc1 (configuration not stated),-2,-24,-40,-5,-6,70*
CCN1c2ccccc2N(C)C1(C)c1ccccc1 (configuration not stated),34,33,63*,-11,43*[fluorescence artefact?],34
COc1ccc(C(=O)NCc2nnc(SCC(=O)N3CCC(C)CC3)o2)cc1,-6,6,-2,-6,-4,-9
Cc1ccc(-n2cc(-c3ccccc3)c3c(N4CCOCC4)ncnc32)cc1,-4,71*,-13,-7,-2,-5
CCC(C)(C)c1ccc(OCCCC[n+]2cccc(C)c2C)c(C(C)(C)CC)c1,9,.,49*,3,11,-13
CCOC(=O)C1C(c2ccc([N+](=O)[O-])cc2)C2C(=O)NN=C2CC1(C)O (configuration not stated),-1,.,-6,-9,-5,-8
CCCCNC(=S)N(C)/N=C/c1c(F)c(F)c(F)c(F)c1F,-7,60*,-1,-4,3,10
